Results reported in PubChem BioAssay.
Calls of active or inactive are those of the source.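 The calls were made as follows, unless noted: active = viability at or below 10% of carrier control in both of two separate runs; inconclusive = viability at or below 10% in only one of the two runs; inactive = the rest.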

How the values were obtained:
[1] = SK-BR-3 cell growth inhibitors, pilot screen, 24 h, human (AID 572); conditions: SK-BR-3 viability, CellTiter-Glo luminescence, at 10 µM, stronger effect = lower value;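 also: compound exposure lasted between 18 and 24 h rather than exactly 24 h; 100% = carrier-treated control wells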
[2] = HUVEC growth inhibition – cell-based, human, primary screen (AID 575;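 active = viability at or below 30% in both replicate assays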;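 also: 100% = median of untreated cell wells with 0.1% DMSO on each plate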); conditions: HUVEC proliferation, CellTiter-Glo luminescence, 72 h; at 10 µM; stronger effect = lower value
Method in brief: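 Test system – primary HUVEC, no more than 12 passages · Dosing – one dose, 10 µM final, 0.1% DMSO · Times – 72 h treatment at 37 °C · Measured by – ATP-based CellTiter-Glo luminescent read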

[3] = growth inhibitors of H69AR lung tumor, primary screen, human, duplicate replicates (AID 580;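 active = viability at or under a set limit in both replicates, limit being median viability minus 3 SD, cut at about 48% in these data, passing the limit was not always enough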;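 also: 100% = mean luminescence of untreated wells and 0% = no signal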); conditions: H69AR lung tumor cells viability, ATP luminescence, 72 h; at 10 µM; stronger effect = lower value
[4] = reversal of MRP1-mediated doxorubicin resistance, pilot screen, H69AR cells, doxorubicin co-treatment (AID 601;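 active = viability loss from added drug above about 55%, and viability with drug at most 40%, in both replicates, limit read from the data, passing the limit was not always enough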); conditions: CellTiter-Glo, 72 h, at 10 µM; for differential viability (reversal): stronger effect = higher value
[5] = 384-well plate pilot, post-Golgi transport modulator project, inhibition of yeast transport mutant growth (AID 636; in the data active = inhibition above about 31%); conditions: absorbance 615 nm, about 18 h, stronger effect = higher value
[6] = growth suppression of yeast trafficking mutant, preliminary HTS, modulators of trafficking downstream of Golgi apparatus project, 1536-format plate, OD 615 nm (AID 637; in the data active = inhibition above about 30%); conditions: yeast transport mutant growth, absorbance 615 nm, 18 h; stronger effect = higher value
[7] = H69AR cells + 2 uM doxorubicin, measured here: viability with 2 uM doxorubicin, stronger effect = lower value
[8] = H69AR cells, compound alone cytotoxicity

| SMILES | viability [1] | viability [2] | viability [3] | differential viability (reversal) ([4]; H69AR cells + 2 uM doxorubicin) | viability [4, 7] [%] | viability [4, 8] [%] | inhibition [5] | inhibition [6] |
| --- | --- | --- | --- | --- | --- | --- | --- | --- |
| CCn1cc(C(=O)NCc2ccco2)c(=O)c2cc(F)c(N3CCN(C(=O)c4ccco4)CC3)cc21 | 94% (inactive) | 62.4% (inactive) | 58.6% (inactive) | 40.8% (inactive) | 17.7 | 58.6 | -7.4% (inactive) | -1.45% (inactive) |
| c1ccc(OCc2nc(-c3ccccc3)no2)cc1 | 98% (inactive) | 92.5% (inactive) | 93.5% (inactive) | 3.62% (inactive) | 89.9 | 93.5 | 0.14% (inactive) | 29.5% (inactive) |
| CCOC(=O)C1C2C=CC3(CN(Cc4ccco4)C(=O)C13)O2 (stereo not given) | 97% (inactive) | 95.6% (inactive) | 96.5% (inactive) | 6.86% (inactive) | 89.7 | 96.5 | -6.99% (inactive) | 1.45% (inactive) |
| Cc1nn(-c2ccccc2)c2[nH]c(C(F)(F)F)cc(=O)c12 | 131% (inactive) | 95.6% (inactive) | 108% (inactive) | -10.8% (inactive) | 118 | 108 | -5.62% (inactive) | 4.36% (inactive) |
| COCc1nnc(SCC(=O)NC(C)c2ccccc2)n1-c1ccccc1 (stereo not given) | 84% (inactive) | 101% (inactive) | 100% (inactive) | -5.31% (inactive) | 105 | 100 | -4.66% (inactive) | 1.27% (inactive) |
| Cc1ccc2c(c1)CCCN2C(=O)c1ccc2c(c1)OCO2 | 48% (inactive) | 108% (inactive) | 101% (inactive) | -8.85% (inactive) | 110 | 101 | -8.63% (inactive) | -6.18% (inactive) |
| CCOC(=O)N1CCC(NC(=O)Cn2ncc3c4ccccc4n(C)c3c2=O)CC1 | 114% (inactive) | 116% (inactive) | 97.5% (inactive) | -7.6% (inactive) | 105 | 97.5 | -7.43% (inactive) | -3.27% (inactive) |
| Cc1cc(=O)n(CCO)c(O)c1C#N | 81.5% (inactive) | 107% (inactive) | 95.1% (inactive) | -5.74% (inactive) | 101 | 95.1 | -3.95% (inactive) | 22.8% (inactive) |
| CC(C)c1nc(NCC2CCCO2)c(C#N)c2c1COC(C)(C)C2 (stereo not given) | 95% (inactive) | 74.9% (inactive) | 89.1% (inactive) | 4.7% (inactive) | 84.4 | 89.1 | -9.86% (inactive) | 13.9% (inactive) |
| FC(F)Oc1cccc2cccnc12 | 89% (inactive) | 111% (inactive) | 94% (inactive) | 9.04% (inactive) | 84.9 | 94 | -3.33% (inactive) | -0.55% (inactive) |
| Cc1cc(C)nc(N(C#N)CC(=O)N2CCC(C(N)=O)CC2)n1 | 104% (inactive) | 85.9% (inactive) | 98.6% (inactive) | 4.1% (inactive) | 94.5 | 98.6 | -7.95% (inactive) | 1.45% (inactive) |
| CCc1nnc(NC(=O)CSc2nc(-c3ccc(OC)cc3)ns2)s1 | 110% (inactive) | 101% (inactive) | 93.1% (inactive) | -0.64% (inactive) | 93.7 | 93.1 | -5.07% (inactive) | 0.91% (inactive) |
| CCOC(=O)C1CN(S(=O)(=O)c2ccc(C)cc2)CCN1S(=O)(=O)c1ccc(C)cc1 (stereo not given) | 100% (inactive) | 101% (inactive) | 84.5% (inactive) | -16.3% (inactive) | 101 | 84.5 | -2.6% (inactive) | -1.8% (inactive) |
| Cn1c(=O)[nH]c(=O)c2c1nc(Br)n2CCCSc1nc2ccccc2o1 | 89% (inactive) | 36.2% (inactive) | 23.8% (active) | -9.42% (inactive) | 33.3 | 23.8 | -4.13% (inactive) | -4.55% (inactive) |
| O=C(c1ccccc1)c1ccc(N2CCNCC2)cc1 | 129% (inactive) | 96.4% (inactive) | 84.5% (inactive) | -5.36% (inactive) | 89.9 | 84.5 | -2.05% (inactive) | 6.91% (inactive) |
| CC(C)N(Cc1nc(-c2ccccc2)no1)C(=O)CCCN1C(=O)c2ccccc2C1=O | 104% (inactive) | 112% (inactive) | 97.9% (inactive) | 15.7% (inactive) | 82.2 | 97.9 | -3.12% (inactive) | 0.98% (inactive) |
| COc1ccc2c(C)nc(Nc3nc(C)cc(C)n3)nc2c1 | 84% (inactive) | 114% (inactive) | 87.3% (inactive) | -6.58% (inactive) | 93.9 | 87.3 | -6.08% (inactive) | 0% (inactive) |
| O=C(CCn1c(=O)sc2ccccc21)NCc1ccc2c(c1)OCO2 | 75% (inactive) | 111% (inactive) | 99.9% (inactive) | 8.43% (inactive) | 91.5 | 99.9 | -0.81% (inactive) | -2.91% (inactive) |

| SMILES | viability [1] | viability [2] | viability [3] | differential viability (reversal) ([4]; H69AR cells + 2 uM doxorubicin) | viability [4, 7] [%] | viability [4, 8] [%] | inhibition [5] | inhibition [6] |
| --- | --- | --- | --- | --- | --- | --- | --- | --- |
| O=C(Nc1ccccc1C(=O)O)c1cccc(NC(=O)c2ccc(Br)o2)c1 | 91% (inactive) | 80% (inactive) | 102% (inactive) | 7.51% (inactive) | 94.4 | 102 | -10.8% (inactive) | -1.82% (inactive) |
| Cn1c2c(c(=O)n(C)c1=O)C(NC(=O)C(C)(C)C)(C(F)(F)F)C(=O)N2 (stereo not given) | 105% (inactive) | 98.7% (inactive) | 90.3% (inactive) | 9.01% (inactive) | 81.3 | 90.3 | -6.62% (inactive) | -1.82% (inactive) |
| CCOC(=O)N1CCC(NC(=O)C2CCC(Cn3c(=O)[nH]c4ccccc4c3=O)CC2)CC1 (stereo not given) | 134% (inactive) | 64.8% (inactive) | 16.8% (active) | -7.75% (inactive) | 24.6 | 16.8 | -5.71% (inactive) | 0.66% (inactive) |
| O=C(O)CCc1ccc(-c2ccc(F)cc2)n1CCC(=O)O | 71% (inactive) | 104% (inactive) | 98.5% (inactive) | -9.11% (inactive) | 108 | 98.5 | -7.53% (inactive) | 3.45% (inactive) |
| NC(=O)C1(N2CCCCC2)CCN(C(=O)Nc2ccccc2C(F)(F)F)CC1 | 97% (inactive) | 105% (inactive) | 90.9% (inactive) | 4.2% (inactive) | 86.7 | 90.9 | -0.39% (inactive) | 5.08% (inactive) |
| CCC(c1c(C)n(C)n(-c2ccccc2)c1=O)c1c(C)n(C)n(-c2ccccc2)c1=O | 78% (inactive) | 103% (inactive) | 100% (inactive) | 8.48% (inactive) | 91.5 | 100 | -5.21% (inactive) | 4.73% (inactive) |
| CCn1cc(C(=O)O)c(=O)c2cc(F)c(N3CCNCC3)nc21 | 106% (inactive) | 84% (inactive) | 105% (inactive) | 3.24% (inactive) | 102 | 105 | 2.34% (inactive) | -2.33% (inactive) |
| COc1cc(NC2c3ccccc3C(=O)N2c2ccc(C)cn2)cc(OC)c1OC (stereo not given) | 90.5% (inactive) | 85.5% (inactive) | 88.7% (inactive) | 3.73% (inactive) | 85 | 88.7 | -1.41% (inactive) | 1.17% (inactive) |
| Cc1ccc(CCNC(=O)C2CCC(=O)N2C2CCCC2)cc1 (stereo not given) | 79% (inactive) | 99.7% (inactive) | 94.9% (inactive) | 13% (inactive) | 81.9 | 94.9 | -2.08% (inactive) | 0% (inactive) |
| COc1ccccc1-n1cnc2cc(NS(=O)(=O)c3ccccc3)ccc21 | 62% (inactive) | 101% (inactive) | 87.1% (inactive) | -0.69% (inactive) | 87.8 | 87.1 | -3.15% (inactive) | -6.55% (inactive) |
| COc1ccccc1NC(=O)Cc1noc(CSc2cc(C)c3ccccc3n2)n1 | 104% (inactive) | 89.5% (inactive) | 92.5% (inactive) | 11.8% (inactive) | 80.7 | 92.5 | -4.59% (inactive) | 1.64% (inactive) |
| Cn1c(=O)c2c(nc(CN3CCN(c4ccccc4F)CC3)n2CCN2CCOCC2)n(C)c1=O | 101% (inactive) | 96.8% (inactive) | 93.9% (inactive) | 4.5% (inactive) | 89.4 | 93.9 | -5.95% (inactive) | 0.91% (inactive) |
| O=C(CN1CCCN(S(=O)(=O)c2ccc(Br)cc2)CC1)Nc1ccc2c(c1)OCO2 | 91% (inactive) | 75% (inactive) | 6.58% (active) | -10.3% (inactive) | 16.9 | 6.58 | -0.52% (inactive) | 3.77% (inactive) |
| CCn1cc(C(=O)O)c(=O)c2cc(F)c(N3CCNCC3)cc21 | 105% (inactive) | 91.1% (inactive) | 92.1% (inactive) | 3.17% (inactive) | 88.9 | 92.1 | -3.77% (inactive) | 7.83% (inactive) |
| Cc1ccc2c(C)nc(NC3=NCN(C(C)C)CN3)nc2c1 | 106% (inactive) | 94.3% (inactive) | 84.3% (inactive) | -15.4% (inactive) | 99.7 | 84.3 | -5.89% (inactive) | 0.48% (inactive) |
| COc1cccc(-c2nnc(NC(=O)Cc3cccs3)s2)c1 | 88% (inactive) | 84.8% (inactive) | 82.6% (inactive) | -14.2% (inactive) | 96.8 | 82.6 | -5.34% (inactive) | 5.16% (inactive) |
| COc1ccc(CN2C(=O)[C@@H]3C(c4ccc(F)cc4)=NO[C@@H]3C2=O)cc1 | 91% (inactive) | 114% (inactive) | 89.1% (inactive) | 3.49% (inactive) | 85.6 | 89.1 | -6.62% (inactive) | 1.64% (inactive) |
